CHOP UPR activ: activators of apoptotic CHOP UPR arm, primary screen, cell-based, CHO-CHOP luciferase reporter, luminescence, uHTS; AID 449763, 2010; UPR activation; percent of tunicamycin response over DMSO baseline; activation, % at 10 µM; 0.34% of 330,000 active;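 active means at 10 µM dose, activation of 40% or more, normalized to positive control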
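System: CHO CHOP reporter cells. Amount: 500 cells per well. Buffer or medium: F12 medium, 10% FBS. Compound dosing: one dose, 10 µM in 0.5% DMSO. Incubation: 6 h compound exposure at 37 °C after overnight seeding. Technique: Steady-Glo luciferase luminescence. Benchmarks: tunicamycin and DMSO controls.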
Mdm2-MdmX inh: inhibitors of human Mdm2-MdmX association, primary screen, cell-based, luminescence, split luciferase, SaOS-2, uHTS; AID 485346, 2010; SaOS-2 split-luciferase Mdm2/MdmX complementation; 3% of 330,000 active; Protein Mdm4 (Homo sapiens) + E3 ubiquitin-protein ligase Mdm2 (Homo sapiens), …; inhibition, % at 8 µM;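 active means inhibition of at least 50% at 8 µM in the primary screen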
Target sequence (O15151 whole entry, looked up): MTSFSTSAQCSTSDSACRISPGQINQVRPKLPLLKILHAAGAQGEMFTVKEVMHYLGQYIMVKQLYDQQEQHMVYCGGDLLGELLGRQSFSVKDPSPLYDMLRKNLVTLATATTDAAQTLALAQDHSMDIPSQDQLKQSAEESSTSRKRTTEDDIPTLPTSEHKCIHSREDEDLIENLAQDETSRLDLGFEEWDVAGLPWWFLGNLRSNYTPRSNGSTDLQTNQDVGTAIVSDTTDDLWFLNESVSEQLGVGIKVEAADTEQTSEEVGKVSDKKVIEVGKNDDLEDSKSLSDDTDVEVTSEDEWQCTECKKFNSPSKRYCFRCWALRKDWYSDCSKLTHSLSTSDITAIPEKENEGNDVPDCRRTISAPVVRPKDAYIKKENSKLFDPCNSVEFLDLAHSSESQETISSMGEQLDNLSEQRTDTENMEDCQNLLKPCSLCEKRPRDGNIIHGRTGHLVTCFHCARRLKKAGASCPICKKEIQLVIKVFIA
Target sequence (Q00987 whole entry, looked up): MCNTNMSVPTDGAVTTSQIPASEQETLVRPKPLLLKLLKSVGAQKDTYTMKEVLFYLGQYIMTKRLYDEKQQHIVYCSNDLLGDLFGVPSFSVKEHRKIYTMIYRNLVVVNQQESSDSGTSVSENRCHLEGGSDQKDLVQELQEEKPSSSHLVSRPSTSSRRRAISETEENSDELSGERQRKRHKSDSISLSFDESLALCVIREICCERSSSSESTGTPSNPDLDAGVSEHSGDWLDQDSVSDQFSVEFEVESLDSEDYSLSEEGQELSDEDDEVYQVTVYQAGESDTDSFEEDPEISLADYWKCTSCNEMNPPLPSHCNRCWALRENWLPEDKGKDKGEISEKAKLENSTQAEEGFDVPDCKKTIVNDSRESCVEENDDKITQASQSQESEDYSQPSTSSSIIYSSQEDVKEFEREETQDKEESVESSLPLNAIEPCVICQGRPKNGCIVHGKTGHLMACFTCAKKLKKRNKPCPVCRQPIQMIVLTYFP
XBP1 UPR activ: activators of adaptive XBP1 UPR arm, primary screen, cell-based, CHO-XBP1 luciferase reporter, luminescence, uHTS | activation, % at 20 µM | 0.33% of 330,000 active | IRE1-XBP1 UPR activation; percent of tunicamycin response, DMSO as zero;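 active means versus positive control, 20 µM dose yields 30% or more activation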
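Assay system: IRE1-XBP1 luciferase reporter CHO line. Input: 1000 cells/well. Buffer or medium: F12 with 10% serum. Doses: 20 µM, 1% DMSO. Times: overnight seeding at 37 °C, 6 h compound treatment at 37 °C. Technique: Steady-Glo luciferase glow luminescence, 10 min after reagent addition.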
Granule exo inh: LAMP-1 surface exposure blockers, TALL-104 cells – cell-based, flow cytometry, MLPCN library, primary screen. TALL-104 LAMP-1 surface exposure; cells stimulated with thapsigargin and PMA. 0.66% of 360,000 active. inhibition, % at 10 µM. AID 651702, 2012;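 active means inhibition above about 55%, limit read from the data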
ABHD5-PLIN5 inh: ABHD5-PLIN5 interaction inhibitors, primary screen, cell lysate, split luciferase complementation, luminescence | Split G. princeps luciferase complementation, 4 h | AID 602281, 2012 | 0.78% of 360,000 active | Perilipin-5 (Homo sapiens) + 1-acylglycerol-3-phosphate O-acyltransferase ABHD5 (Homo … | inhibition, % at 4 µM;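 active means inhibition above the mean inhibition across every tested compound plus 3 SD, cut at about 22% in these data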
ABHD5 PLIN5 conf: ABHD5-PLIN5 interaction inhibitors, confirmation, biochemical, luminescence; shares compounds with ABHD5-PLIN5 inh; inhibition, % at 4 µM; 67% of 2,200 active; in the data active means inhibition above about 23%
HNF4 counter: HNF4 dimerization inhibitors, counter-screen for ABHD5-PLIN5 interaction inhibitor project, biochemical, split-luciferase complementation, luminescence; shares compounds with ABHD5-PLIN5 inh; inhibition, % at 4 µM; 77% of 2,200 active; AID 651674, 2012;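 active means mean inhibition across replicate wells exceeding the computed hit threshold, cut at about 13% in these data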;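 further: light from luciferase halves that rejoin when HNF4 fusion proteins dimerize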
Large screens that a line does not name were inactive (follow-up assays come after a bar, where shown); ! = not active in a repeat. Rows were chosen to be rich in hits. Some 4% of all compounds tested hit in one or more screens of this group.

Cc1ccc(NC(=O)C(=O)NCCc2c[nH]c3ccccc23)c(C)c1	none
Oc1c(C=C2N=c3ccccc3=N2)sc(=S)n1-c1ccc(F)cc1	none
C#CCN(C[C@@H]1[C@@H](OC(=O)NCc2ccccc2F)[C@@H](OC(=O)NCc2ccccc2F)Cn2c(=O)ccc(=O)n21)S(=O)(=O)c1ccc(C)cc1	ABHD5-PLIN5 inh 39.7 (no result: CHOP UPR activ, Mdm2-MdmX inh, XBP1 UPR activ) | ABHD5 PLIN5 conf 58.3 | HNF4 counter 27.0
CCOC(=O)Cn1c2c(c(=N)c3ccccc31)CCC2	none
COc1ccc(OC)c(NC(=O)CN2C(=O)CSc3ccc(S(=O)(=O)N4CCCC4)cc32)c1	ABHD5-PLIN5 inh 53.7 | ABHD5 PLIN5 conf inactive | HNF4 counter inactive
Cc1ccc2nc(Cl)c(/C=C/C(=O)c3ccco3)cc2c1	Granule exo inh 86.0, ABHD5-PLIN5 inh 23.5 | ABHD5 PLIN5 conf 92.1 | HNF4 counter 85.8
N#CCc1c(C#N)c(N)nc(N2CCN(C=O)CC2)c1C#N	ABHD5-PLIN5 inh 23 | ABHD5 PLIN5 conf inactive | HNF4 counter inactive
COc1ccc(CN(CCN(C)C)c2ccccn2)cc1	none
Oc1ccc(Br)cc1-c1cc(-c2ccccc2)n[nH]1	none
CCCS(=O)(=O)c1ncc(Cl)c(C(=O)Nc2ccc(S(=O)(=O)Nc3ncccn3)cc2)n1	ABHD5-PLIN5 inh 33 | ABHD5 PLIN5 conf 71 | HNF4 counter 86
CC(=O)OC1CCC2(C)C(CCC3C4CC=C(C(C)=O)C4(C)OC(=O)CC32)C1 (configuration not stated)	ABHD5-PLIN5 inh 61 (no result: CHOP UPR activ, Mdm2-MdmX inh, XBP1 UPR activ) | ABHD5 PLIN5 conf 88 | HNF4 counter 93
COc1ccc(OC)c2cc3ccccc3cc12	Granule exo inh 104, ABHD5-PLIN5 inh 48 (no result: CHOP UPR activ, Mdm2-MdmX inh, XBP1 UPR activ) | ABHD5 PLIN5 conf 67 | HNF4 counter inactive
Oc1ccccc1-c1nc(N2CCCC2)c2ccccc2n1	none
O=C1C(Cl)=C(N2CCOCC2)C(=O)N1c1ccccc1Cl	ABHD5-PLIN5 inh 29.5 | ABHD5 PLIN5 conf 59.5 | HNF4 counter 85.3
Cc1ccc(-c2cc(C(=O)Nc3ccccc3C(N)=O)c3ccccc3n2)o1	ABHD5-PLIN5 inh 43.3 | ABHD5 PLIN5 conf 27.9 | HNF4 counter 27.8
Cc1cccc(OCc2nnc(SCC(=O)Nc3cccc(C(=O)N4CCOCC4)c3)o2)c1C	none
Cn1c(=O)c2c(ncn2CC(=O)N/N=C/C=C/c2ccco2)n(C)c1=O	ABHD5-PLIN5 inh 31 | ABHD5 PLIN5 conf inactive | HNF4 counter 32
COc1ccc(C2(c3ccc(OC)cc3)NC(=O)N(Cn3nnc4ccccc4c3=O)C2=O)cc1	none
COc1cc(C(=O)NCCC(C)C)ccc1OCc1ccc(Cl)cc1Cl	none
CCc1nnc(NC(=O)CN2CCN(Cc3cccc(Cl)c3)CC2)s1	none
Cc1c(C(=O)N(Cc2ccco2)Cc2cccs2)oc2ccccc12	ABHD5-PLIN5 inh 28.1 | ABHD5 PLIN5 conf inactive | HNF4 counter 14.5
Cc1ccc(NCCCn2cnc(C(=O)Nc3ccc(C)c(C)c3)n2)cc1C	none (no result: CHOP UPR activ, Mdm2-MdmX inh, XBP1 UPR activ)
N#C/C(=C\c1ccccc1OCc1ccc(C(=O)O)cc1)C(=O)Nc1ccc(O)cc1	ABHD5-PLIN5 inh 46 | ABHD5 PLIN5 conf 58 | HNF4 counter 56
Cc1ccc(CN2C(=O)N/C(=C\c3ccc(N4CCOCC4)cc3)C2=O)cc1	none
Cc1ccc(-c2csc(NC(=O)c3ccc(-c4ccccc4)cc3)n2)o1	ABHD5-PLIN5 inh 55.2 | ABHD5 PLIN5 conf 25.2 | HNF4 counter 26.7
CC1CCCCN1S(=O)(=O)c1cccc2cccnc12 (configuration not stated)	none
CCCCN(CC)CCNc1c(NC2CCN(C(=O)OCC)CC2)c(=O)c1=O	none
COc1ccc(S(=O)(=O)Nc2cccc3c2O[C@H](CN(C)Cc2ccncc2)[C@@H](C)CN([C@H](C)CO)C3=O)cc1	ABHD5-PLIN5 inh 24 | ABHD5 PLIN5 conf inactive | HNF4 counter inactive
COc1ccc(C(=O)CC(SCC(NC(C)=O)C(=O)O)c2ccc(Cl)cc2)cc1OC (configuration not stated)	ABHD5-PLIN5 inh 38.1 | ABHD5 PLIN5 conf 23.5 | HNF4 counter 19.5
CN(C)c1ccc(NC(=O)CSc2nnc(-c3ccco3)c(-c3ccco3)n2)cc1	none
CC(Oc1ccccc1F)C(=O)NNC(=O)Cc1ccc(S(=O)(=O)N2CCOCC2)s1 (configuration not stated)	none (no result: CHOP UPR activ, Mdm2-MdmX inh, XBP1 UPR activ)
CCOC(=O)c1c(-c2cccs2)csc1N	none
CCC(=O)NC(c1ccc(C)cc1)c1cc([N+](=O)[O-])c2cccnc2c1O (configuration not stated)	none (no result: CHOP UPR activ, Mdm2-MdmX inh, XBP1 UPR activ)
O=C(Nc1ccc(-c2ccco2)cc1)C1CCCN(Cc2ccc(CO)o2)C1 (configuration not stated)	none
Cc1ccc(-c2csc(Nc3ccc(S(N)(=O)=O)cc3)n2)o1	ABHD5-PLIN5 inh 32.0 | ABHD5 PLIN5 conf 64.9 | HNF4 counter 99.8
Cc1ccc2cc(/C=C/C(=O)c3ccco3)c(Cl)nc2c1	Granule exo inh 94.9, ABHD5-PLIN5 inh 44.6 | ABHD5 PLIN5 conf 96.0 | HNF4 counter 98.8
CCc1ccc(Nc2nnc(SC(C)C(=O)NC3CC3)s2)cc1 (configuration not stated)	ABHD5-PLIN5 inh 78 | ABHD5 PLIN5 conf inactive | HNF4 counter inactive
C#CCN(C[C@@H]1[C@@H](OC(=O)Nc2cccs2)[C@@H](OC(=O)Nc2cccs2)Cn2c(=O)ccc(=O)n21)S(=O)(=O)c1ccc(C)cc1	ABHD5-PLIN5 inh 61.2 (no result: CHOP UPR activ, Mdm2-MdmX inh, XBP1 UPR activ) | ABHD5 PLIN5 conf 86.9 | HNF4 counter 50.4
Cc1ccc(O)c(-c2cc3ccccc3[nH]2)c1	none
O=C(CSc1ccc(-c2cccs2)nn1)NCc1ccccc1Cl	none (no result: Granule exo inh, ABHD5-PLIN5 inh)
Cn1cc(Br)c(-c2cccc(N3C(=O)CC(C)(C)CC3=O)c2)n1	none
CCOC(=O)CSc1nnc(NCC(=O)OC(C)C)c(=O)[nH]1	ABHD5-PLIN5 inh 26.9 | ABHD5 PLIN5 conf 48.5 | HNF4 counter 97.8
O=C(/C=C/c1c(F)cccc1Cl)c1ccc(F)cc1	ABHD5-PLIN5 inh 31.3 | ABHD5 PLIN5 conf 94.8 | HNF4 counter 90.9
CC(=O)OCC1=C(C(=O)O)N2C(=O)C(NC(=O)c3ccc(F)cc3)C2SC1 (configuration not stated)	ABHD5-PLIN5 inh 29.8 | ABHD5 PLIN5 conf inactive | HNF4 counter 28.1
O=C(NCC1CCCO1)c1ccc([N+](=O)[O-])o1 (configuration not stated)	none

Screens deposited in PubChem by several laboratories.
